This note sets out measurements from ChEMBL document CHEMBL4480395, “Pros and cons of virtual screening based on public "Big Data": In silico mining for new bromodomain inhibitors” (Eur J Med Chem, 2019).

For test [1], the target named is T1, Bromodomain-containing protein 4 (Homo sapiens, UniProt O60885). Nature of the test: Binding affinity to N-terminal His6-tagged BRD4 bromodomain 1 (44 to 168 residues) (unknown origin) assessed as change in melting temperature at 20 uM measured after 1 hr by Sypro orange dye based differential scanning fluorimetry. The method in brief: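 Ligand binding was read by differential scanning fluorimetry: a fluorescent dye reports protein core exposure during heat denaturation, and the value is the shift in protein denaturation temperature (ΔTm) with compound present.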
Background: Differential scanning fluorimetry follows unfolding on heating by fluorescence.

In test [2] the target is T1, Bromodomain-containing protein 4. The test is described as follows: Inhibition of BRD4 (unknown origin) measured after 2 hrs by TR-FRET assay. For orientation: TR-FRET usually uses a lanthanide donor and a delayed reading to cut background.

Molecules are shown by their SMILES.

As usually defined, the ΔTm is the shift of the melting midpoint relative to a reference. Consider `Cc1nn(CCO)c(C)c1CNC(c1ccccc1)c1nccn1C` (stereo not drawn), for which, in test [1], the thermal shift (ΔTm) worked out at 1.09 °C. Still for that read-out and setting: with `Cc1noc(C)c1CNC(=O)Nc1cccc(-c2ccc(Cl)c(Cl)c2)c1` the figure was 1.56 °C; with `Cc1noc(C)c1NC(=O)N1CCCCC1c1ncc[nH]1` (stereo not drawn), 1.76 °C; with `CC(Sc1nc(-c2cccs2)n[nH]1)C(=O)N1CCCc2ccccc21` (stereo not drawn), 1.78 °C.

As to `CC(C(=O)Nc1ccc2nnc(C3CCC3)n2c1)n1cncn1` (stereo not drawn), the ΔTm in test [1] turned out to be 1.49 °C.

For `COCCc1ccccc1NC(=O)NC(c1ccccc1)c1n[nH]c(C)n1` (stereo not drawn), in test [1], the ΔTm is 1.26 °C.

One may read the IC50 as the concentration that gives 50% inhibition. A lower IC50 goes with inhibition by little substance. `Cc1nnc2ccc(NCc3cn(-c4ccccc4)nc3C(C)C)nn12` yielded an IC50 in test [2] of 11.7 µM. Besides, in test [1], the ΔTm worked out at 2.66 °C.

In turn, `c1cnn(-c2ccc(CNc3ccc4nnc(C5CC5)n4n3)cc2)c1` registered an IC50 in test [2] of 63.3 µM. In test [1], the ΔTm was 0.76 °C. For the molecule `Cc1nnc2ccc(NC3CCCc4cc(OC(F)F)ccc43)nn12` (stereo not drawn), the ΔTm in test [1] turned out to be 1.7 °C. `Cc1nnc2ccc(NCc3ccnc(OC4CCCC4)c3)nn12`: the shift in melting temperature (ΔTm) in test [1] was 1.69 °C. On the same count and under the same terms, with `CCC(C)C1NC(=O)N(CC(C)c2c(C)noc2C)C1=O` (stereo not drawn) the figure was 2.12 °C; with `O=C(CCc1ncc(-c2ccc(Cl)cc2Cl)o1)NCCc1nnc2ccccn12`, 1.21 °C. Molecule `Cc1cc(-c2cc(C(=O)NC3CCC(CO)CC3)c3c(C)noc3n2)c(C)o1` (stereo not drawn) showed an IC50 in test [2] of 24.9 µM. Further, the ΔTm in test [1] was 2.82 °C.

With `COCCN(C)c1ccccc1CNc1ccc2nnc(C)n2n1`, the IC50 in test [2] stood at 107 µM. Moreover, the ΔTm in test [1] came to 1.1 °C.

`Cc1nnc2c(NCc3cnn(-c4ccc(Cl)cc4)c3)nccn12`: the ΔTm in test [1] was 1.86 °C. Turning to `Cc1noc(C)c1CSCC(=O)c1c(C)[nH]c2ccccc12`, the ΔTm in test [1] stood at 1.36 °C. On to `Cc1noc(C)c1COc1ccccc1C(=O)NC(c1ccccc1)c1ccccc1`, for which the ΔTm in test [1] is 0.93 °C. Regarding `Cc1noc(C)c1CC(=O)Nc1nc(-c2c(C)[nH]c3ccccc23)cs1`, in test [2], half-maximal inhibition (IC50) was put at 19.5 µM. Further, the ΔTm in test [1] was 1.86 °C. For the molecule `Cc1c(C2OCCC2NCc2cc(-c3cnn(C)c3)no2)cnn1C` (stereo not drawn), the ΔTm in test [1] was 2.02 °C.

As for `Cc1nnc2ccc(N3CCN(C(=O)c4csc(-c5ccccc5F)n4)CC3)nn12`, the ΔTm in test [1] amounted to 1.72 °C.

Consider `Cc1nn(C)c(C)c1C1C(CNc2nccn3cnnc23)CC(=O)N1C` (stereo not drawn), for which, in test [2], the IC50 was found to be 23.9 µM. Moreover, the ΔTm in test [1] was 1.9 °C. On to `Cc1nnc2ccc(NCc3ccc(OC4CCCC4)nc3)nn12`, for which the shift in melting temperature (ΔTm) in test [1] stood at 1.89 °C. As for `Cc1nnc2ccc(N(C)Cc3ccc([S+](C)[O-])cc3)nn12` (stereo not drawn), the ΔTm in test [1] turned out to be 1.8 °C. `Cc1nn(C2CCS(=O)(=O)C2)c(C)c1CN(C)C(=O)CC(c1ccccc1)c1ccccc1` (stereo not drawn) gave an IC50 in test [2] of 160 µM. Besides, the ΔTm in test [1] stood at 1.82 °C. For `Cc1n[nH]c(C)c1CNCc1c(C)nn(Cc2ccccc2)c1C` the same measures were 33.2 µM and 1.6 °C. As to `COc1ccc(-n2ccc(C(=O)Nc3cc(Cl)c(=O)n(C)c3)n2)cc1`, the ΔTm in test [1] was 1.08 °C. As for `CCn1c(SC(C(=O)NCc2cccnc2)C(C)C)nnc1-c1cccs1` (stereo not drawn), in test [2], it took 8.81 µM to reach half-maximal inhibition (IC50). Moreover, the ΔTm in test [1] was determined as 1.6 °C. With `COCCCOc1cc(C)ccc1CNc1ccc2nnc(C)n2n1`, the ΔTm in test [1] stood at 1.56 °C. On the same count and under the same terms, with `Cc1cc(C(=O)N(C)C(c2ccccc2)c2ccccn2)c2c(C)nn(C(C)(C)C)c2n1` (stereo not drawn) the figure was 1.49 °C.
